Shown are actives, neighbours in structure and some others; about 6% of the full set was active somewhere.
PostGolgi ctrl: growth of the yeast control strain, post-Golgi counter-screen; AID 738; efflux-deficient yeast background strain, growth absorbance A615, 16 h; inhibition, % at 10 µM; 5% of 98,000 active
E coli WT exp: growth inhibitors of E. coli BW25113 wild type. OD600 absorbance. AID 710. growth inhibition, % at 100 µM. 0.15% of 98,000 active;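 active = growth inhibition above about 50% at one test dose, limit read from the data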;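 also: growth measured after 20 h incubation at 37 °C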
EphB4 antag: antagonists of human EphB4-ephrin-B2 interaction | P54760 | EphB4 LBD / TNYL-RAW-Alexa532 peptide, fluorescence polarization | inhibition, % at 7 µM | 0.15% of 97,000 active | AID 720;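 active = inhibition above the screen-wide mean inhibition plus 3 SD, cut at about 15% in these data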;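 also: 0% = DMSO wells and 100% = excess unlabeled TNYL-RAW peptide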
PostGolgi yeast: growth inhibition of a yeast mutant, post-Golgi transport screen; 0.9% of 98,000 active; post-Golgi transport phenotypic cell assay; inhibition, % at 10 µM;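 also: yeast cells grown in 1536-well plates; yeast grown about 18 h at 30C before absorbance read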
Ecoli tolC: E. coli tolC mutant growth inhibition | growth inhibition, % at 10 µM (by protocol) | E. coli BW25113 tolC mutant growth, OD615 | 2.2% of 65,000 active;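 active = growth inhibition at or above a cutoff equal to the mean over every tested compound plus 3 SD, cut at about 60% in these data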;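 also: growth measured after 20 h incubation at 37 °C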
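test system = E. coli BW25113 ΔtolC::kan bacteria | medium = LB with kanamycin 50 µg/mL | signal = OD at 615 nm | schedule = 37 °C, 20 h exposure | evaluation = % inhibition of E. coli growth | compound dosing = one dose of 10 µM final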
Numbers without * were called inactive; x = no result shown. Rule as the data show it, unless noted: active = inhibition above about 30%; inactive = the rest.

SMILES	PostGolgi ctrl	E coli WT exp	EphB4 antag	PostGolgi yeast	Ecoli tolC
Oc1c(Br)cc(Br)cc1/C=N/c1nc2c(s1)CCCC2	9	67*	-9	0	x
N#CC1=C(N)C(C#N)(C#N)C(c2cccnc2)C2CC(c3ccccc3)CC=C12 (centres undefined)	14	0	-4	71*	x
Cc1c(=O)n(OCc2c(F)cccc2F)c2ccccc2[n+]1[O-]	x	x	-5	x	-4
COCCn1c(SCC(=O)Nc2ccc(S(=O)(=O)N(C)C)cc2)nc2ccccc21	11	-11	6	-5	x
Cc1ccc2nc(NC(=O)CNS(=O)(=O)c3ccc(Br)s3)sc2c1	10	-12	-6	7	61*
O=C(N1CCN(c2ccccc2F)CC1)C12CC3CC(CC(C3)C1)C2	14	10	3	0	89*
O=C(NCc1ccccc1)c1ccc(C(=O)N(C2CCCCC2)C2CCCCC2)cc1	52*	-22	-4	8	x
O=C(Cn1nc(C(F)(F)F)c2c1CCC2)N1CCN(c2ccccc2)CC1	11	5	12	1	21
N#Cc1c(N)nc(SCC(=O)NC2CCCCC2)c(C#N)c1-c1ccc(Cl)cc1	10	4	-8	-1	5
CC(C)n1c2ccccc2c2nc3ccccc3nc21	46*	-2	-1	1	100*
Cc1ccc(-c2csc(N/N=C/c3ccco3)n2)cc1	34*	-7	-3	-14	x
c1ccc(-c2ccc(-c3cnc4n3CCCCC4)cc2)cc1	5	14	5	81*	x
CC(=O)N1c2ccccc2C(C)(c2ccccc2)CC1(C)C (centres undefined)	15	2	3	-5	x
CCOCCCNC(=O)c1ccc(CS(=O)(=O)Cc2cccc(C)c2)o1	33*	1	-4	-11	-19
CCCNc1nc(Nc2ccc(C)cc2)nc(N2CCCC2)n1	36*	2	1	-5	x
[O-]/[N+](=C\c1ccncc1)c1ccccc1	10	-3	-5	6	-10
CC1(C)CC(=O)c2sc(NC(=O)C3COc4ccccc4O3)nc2C1 (centres undefined)	38*	-3	-5	-6	x
CC(C)NS(=O)(=O)c1ccc(OCC(=O)N2CCCC2)cc1	x	x	-4	x	x
COc1ccccc1Oc1cc(C#N)c(C#N)cc1-n1nnc2ccccc21	30*	-19	-4	-4	32
CCOC(=O)c1sc(NC(=O)Nc2ccc(Cl)cc2)cc1C	62*	22	3	3	x
Cc1ccc(CN2CCN(Cc3ccccc3C(F)(F)F)CC2)cc1	21	5	3	-1	x
O=[N+]([O-])c1nn(-c2ccc3c(c2)OCCO3)n(O)c1=Nc1ccc(Cl)cc1	57*	-8	13	40*	x
O=C(c1c(O)c2ccccc2oc1=O)C1CCC1	14	20	-11	-1	12
COC(=O)CCc1c(C)[nH]c(C(=O)OCc2ccccc2)c1C	31*	6	0	13	2
CCC(=O)N1CCc2cc(S(=O)(=O)N3CCc4ccccc4C3)ccc21	-2	-8	-2	1	-4
SMILES	PostGolgi ctrl	E coli WT exp	EphB4 antag	PostGolgi yeast	Ecoli tolC
c1ccc(N2CCN(Cc3nnnn3C3CCCCC3)CC2)cc1	0	-8	1	-1	2
CCOC(=O)C1=Nc2ccccc2C1=[N+]=[N-]	101*	100*	x	106*	8
CC(C)[C@H](N)c1nnc(SC/C=C/c2ccccc2)o1	13	12	-2	6	x
CN1CC=C2C(C#N)=C(N)C(C#N)(C#N)[C@H](c3cccc(Cl)c3)C2C1 (some centres undefined)	6	6	6	7	4
CCOC(=O)c1ccc(N2C(=O)c3n[nH]c(C)c3C2c2ccc(OC)cc2OC)cc1 (centres undefined)	x	x	11	x	68*
Cc1ccc(C)c(NS(=O)(=O)c2cc(C(=O)N3CCc4ccccc4C3)ccc2Cl)c1	71*	-12	-7	104*	x
Cc1[nH]nc(-c2ccc(OCc3cnn(-c4ccccc4)c3)cc2O)c1Oc1ccccc1F	42*	-8	3	1	x
CN1CC(c2ccccc2)C2(SC(=S)N(Cc3ccco3)C2=O)C12C(=O)Nc1ccccc12 (centres undefined)	30	-10	-2	13	x
Cc1ccc(Cl)cc1N1CCN(Cc2nnnn2Cc2ccco2)CC1	38*	-15	0	4	65*
